Hits are enriched below; roughly 3.1% of the tested compounds scored in any of these assays.
MEKK2 WT-MEK5: modulators of MEK5 binding to wildtype MEKK2, primary screen, biochemical, multiplex bead flow cytometry, Alexa488-MEK5 | 290,000 tested, 1.1% active | AID 1531, 2009 | Alexa488-MEK5 binding to MEKK2 WT; actives lie on both sides | binding response (% of control), % at 10 µM; in the data active means binding response below about 67% or above about 130%; inconclusive means no clear call, values can overlap the other calls; inactive means in between
UBC13 inh: UBC13 polyubiquitin chain formation inhibitors, primary screen, biochemical, TR-FRET, uHTS; Ubiquitin-conjugating enzyme E2 N (Homo sapiens), P61088; inhibition, % at 20 µM; 330,000 tested, 0.47% active; in the data active means inhibition above about 45%, passing the limit was not always enough; inconclusive means no clear call, values can overlap the other calls
Target sequence (P61088 whole entry, looked up): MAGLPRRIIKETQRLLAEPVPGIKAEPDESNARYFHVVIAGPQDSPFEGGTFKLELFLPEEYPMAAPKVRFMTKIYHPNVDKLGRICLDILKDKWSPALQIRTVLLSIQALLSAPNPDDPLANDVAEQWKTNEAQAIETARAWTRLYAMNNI
Apaf-1 inh: inhibitors of human Apaf-1 apoptosome, primary screen, biochemical, DEVD-Rh110 fluorescence, uHTS | Apoptotic protease-activating factor 1 (Homo sapiens), O14727 | reconstituted apoptosome caspase-3 activity | inhibition, % at 20 µM | 330,000 tested, 0.71% active | AID 489030, 2010; active means inhibition of at least 40% at 20 µM
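detection = Rh110 fluorescence intensity | test system = biochemical Apaf-1 apoptosome reconstitution | also added = cytochrome c and DEVD-Rh110 substrate | schedule = 30 min plus 50 min, RT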
MEKK2 mut-MEK5: MEK5 binding signal on mutant MEKK2 PB1, primary screen, biochemical, multiplex bead flow cytometry, Alexa488-MEK5 | Alexa488-MEK5 binding to MEKK2 mutant | percent response, % at 10 µM | 290,000 tested, 0.35% active; in the data active means percent response above about 24%, passing the limit was not always enough
MEKK3 PB1 HTS: modulators of MEKK3-MEK5 PB1 binding, primary screen, biochemical, wildtype MEKK3, multiplex bead flow cytometry, Alexa488-MEK5; binding response (% of control), % at 10 µM; bead-based flow cytometry, Alexa488-MEK5 binding to MEKK3; actives lie on both sides; 0 = blocked by unlabeled MEK5, 100 = vehicle; 290,000 tested, 1.4% active; Mitogen-activated protein kinase kinase kinase 3 (Homo sapiens), Q99759;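 active means binding response more than 3 SD above or below the average of its plate-row segment, actives on both sides; inconclusive means wells at one plate position flagged as instrument error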;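 further: Alexa488 bead fluorescence after subtracting the streptavidin-only scavenger bead signal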
Target sequence (Q99759 whole entry, looked up): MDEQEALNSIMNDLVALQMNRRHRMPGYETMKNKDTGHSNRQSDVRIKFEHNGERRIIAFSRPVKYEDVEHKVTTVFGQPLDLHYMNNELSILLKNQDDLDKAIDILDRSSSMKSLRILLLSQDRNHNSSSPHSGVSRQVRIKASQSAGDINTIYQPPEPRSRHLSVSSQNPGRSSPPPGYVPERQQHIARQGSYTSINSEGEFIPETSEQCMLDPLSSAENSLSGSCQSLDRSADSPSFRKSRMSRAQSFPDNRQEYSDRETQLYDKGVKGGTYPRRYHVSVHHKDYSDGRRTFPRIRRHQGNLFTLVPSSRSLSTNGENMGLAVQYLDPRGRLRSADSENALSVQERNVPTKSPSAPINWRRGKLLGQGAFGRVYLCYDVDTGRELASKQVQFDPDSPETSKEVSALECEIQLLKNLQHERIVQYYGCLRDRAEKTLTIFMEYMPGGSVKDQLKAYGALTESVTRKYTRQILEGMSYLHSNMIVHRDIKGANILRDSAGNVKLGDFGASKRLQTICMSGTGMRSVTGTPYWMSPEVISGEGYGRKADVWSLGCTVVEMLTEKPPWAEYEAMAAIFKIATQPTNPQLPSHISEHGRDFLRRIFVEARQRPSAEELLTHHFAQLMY
PREPL inhibitor: PREPL enzyme inhibitors, primary screen, biochemical, fluorescence polarization; 320,000 tested, 0.68% active; inhibition, % at 5.96 µM; recombinant PREPL, fluorescence polarization activity-based probe; AID 2751, 2010; Prolyl endopeptidase-like (Homo sapiens), Q4J6C6
MEKK2wt confirm: modulators of MEK5 binding to wildtype MEKK2, confirmation, biochemical, single concentration, multiplex bead flow cytometry; shares compounds with MEKK3 PB1 HTS; Alexa488-MEK5 binding to MEKK2 WT; actives lie on both sides; binding response (% of control), % at 10 µM; 5,900 tested, 2.4% active; AID 1892, 2009; in the data active means binding response below about 16% or above about 210%; inactive means in between
MEKK2mut-MEK5: mutant MEKK2 PB1-MEK5 binding signal retest – biochemical, single concentration, multiplex bead flow cytometry, confirmation. shares compounds with MEKK3 PB1 HTS. Alexa488-MEK5 binding to MEKK2 mutant. percent response, % at 10 µM. 5,900 tested, 2% active; in the data active means percent response mostly above about 71%, no sharp cut-off; inactive means mostly below about 38%;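 further: higher means compound restores mutant binding toward wildtype level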
MEKK3-MEK5 inh: MEKK3 wild-type PB1 binding to MEK5, inhibitors, confirmation, biochemical, bead multiplex flow cytometry, single concentration, wildtype | 5,900 tested, 1.8% active | shares compounds with MEKK3 PB1 HTS | binding response (% of control), % at 10 µM | Alexa488-MEK5 binding to MEKK3; hits give low values;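 active means binding response below 72% of control, or above a set upper limit, though filed actives all read lower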
PREPL confirm: human PREPL enzyme inhibitors, confirmation, biochemical, fluorescence polarization | shares compounds with PREPL inhibitor | recombinant PREPL, fluorescence polarization activity probe | inhibition, % at 5.96 µM | 2,000 tested, 67% active
Casp3 UBC13 ctr: CASP3 inhibitor validation, counterassay for project on UBE2N polyubiquitination blockers, biochemical, one dose | shares compounds with UBC13 inh | Recombinant caspase-3, Caspase-Glo 3/7 luminescence, 60 min | inhibition, % at 20 µM | 1,400 tested, 4% active | AID 488856, 2010;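 active means mean inhibition across replicates above about 26%, limit read from the data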
UBC13 confirm: UBC13 polyubiquitination inhibitors, single-point retest, confirmation, biochemical, TR-FRET, single concentration; shares compounds with UBC13 inh; inhibition, % at 10 µM; 1,400 tested, 68% active; AID 488859, 2010; in the data active means inhibition above about 45%; inconclusive means no clear call, values can overlap the other calls
Apaf-1 inh conf2: Apaf-1 inhibitors, single-dose retest, confirmation, biochemical, fluorescence, DEVD-Rh110, 20 µM; shares compounds with Apaf-1 inh; inhibition, % at 20 µM; reconstituted apoptosome, caspase-3 DEVD-Rh110 fluorescence; 1,800 tested, 25% active; AID 504614, 2011;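 active means mean inhibition of at least 40% at 20 µM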
Rh110 quench: Rh110 fluorescence interference by putative Apaf-1 inhibitors, confirmation, artefact control for Apaf-1 inhibitor project, biochemical, 20 µM; shares compounds with Apaf-1 inh; quenched caspase reaction; activation (fluorescence interference), % at 20 µM; 1,800 tested, under 10 active;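 active means signal rise of 40% or more at 20 µM, treated as a fluorescence artifact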
Apaf1 inh interf: fluorescence interference of Apaf-1 inhibitor hits, dose response, artefact control for Apaf-1 inhibitor project | shares compounds with Apaf-1 inh | fluorescence interference counterscreen, Apaf-1 assay format | IC50, µM | 460 tested, under 10 active; call rule not given here
Numbers stand for hits; 0 = inactive; ? = inconclusive; - = not tested or not shown; [ ] = dose if it differs, or a comment. Unless noted, no stated cut-off is given here; in the data, active means inhibition above about 43%; inactive means the rest.

SMILES | MEKK2 WT-MEK5 | UBC13 inh | Apaf-1 inh | MEKK2 mut-MEK5 | MEKK3 PB1 HTS | PREPL inhibitor | PREPL confirm | others
ClCCN1CCN(c2ccnc3cc(Cl)ccc23)CC1 | 154 | 62 | 0 | 0 | 0 | 0 | - | MEKK2wt confirm=0;MEKK2mut-MEK5=0;MEKK3-MEK5 inh=0;Casp3 UBC13 ctr=0;UBC13 confirm=90
COc1cc2c(cc1O)C[C@H]1c3c(cc(O)c(OC)c3-2)CCN1C | - | 0 | 0 | - | - | 0 | -
CCCCn1c(C)c(C(=O)OCC)c2c(CN3CCCC3)c(O)ccc21 | 0 | 0 | 0 | 0 | 0 | 55 | 0
CC1(C)CN(S(=O)(=O)OCC(Cl)(Cl)Cl)C(=O)N1 | 0 | 0 | 0 | 0 | 0 | 0 | -
COc1ccccc1NC(=O)c1cn(CCC#N)nc1-c1ccc(F)cc1 | 0 | ? | 0 | 0 | 0 | - | -
O=c1cc(C(F)(F)F)c2cc3c4c(c2o1)CCCN4CCC3 | 0 | 0 | 0 | 0 | 0 | 56 | 55
CCCN1CCC[C@@H](c2cccc(O)c2)C1 | - | 0 | 0 | - | - | 0 | -
CC(Cc1ccccc1)NC(=O)C(c1ccc(N)cc1)c1ccc(N)cc1 (centres undefined) | 0 | 0 | 0 | 0 | 0 | 50 | 0
CC1(C)C2SCC(=O)N2CCN1CC(=O)NN (centres undefined) | 0 | 0 | 0 | 0 | 128 | 0 | - | MEKK2wt confirm=0;MEKK2mut-MEK5=0;MEKK3-MEK5 inh=0
CCOC(=O)c1c(N)n(CCN2CCCCC2)c2nc3ccccc3nc12 | 0 | 0 | 0 | 0 | 0 | 0 | -
CC(Cc1ccccc1)NC(=O)c1ccc(N)cc1 (centres undefined) | 0 | 0 | 0 | 0 | 0 | 0 | -
O=[N+]([O-])c1ccc(N2CCCCC2)c2ncccc12 | 0 | 0 | 0 | 0 | 0 | 0 | -
COCCNC(=O)c1c(N)n(Cc2ccco2)c2nc3ccccc3nc12 | 0 | 0 | 0 | 0 | 0 | 0 | -
C[C@@H]1CN(C2CCC(C#N)(c3ccc(F)cc3)CC2)CC[C@]1(C(=O)O)c1ccccc1 (some centres undefined) | - | 0 | 0 | - | - | 0 | -
COC(=O)[C@H]1C[C@@H]1[C@H](NP(=O)(c1ccccc1)c1ccccc1)c1ccccc1 | 0 | 0 | 0 | 0 | 0 | 47 | 47
CCC(C)NC(=O)c1c(N)n(CC2CCCO2)c2nc3ccccc3nc12 (centres undefined) | 0 | 0 | 94 | 0 | 82[inhibitor] | 0 | - | MEKK2wt confirm=0;MEKK2mut-MEK5=0;MEKK3-MEK5 inh=0;Apaf-1 inh conf2=56;Rh110 quench=0;Apaf1 inh interf=0
O=c1[nH]c(O)c(Cc2ccc3c(c2)OCO3)c(=O)[nH]1 | 0 | 0 | 0 | 0 | 0 | 0 | -
C1=C(c2c[nH]c3ccccc23)CCNC1 | 173 | 96 | 0 | 99 | 0 | 62 | 63 | MEKK2wt confirm=0;MEKK2mut-MEK5=0;MEKK3-MEK5 inh=0
COC(=O)[C@@H]1C[C@H]1[C@@H](NP(=O)(c1ccccc1)c1ccccc1)c1ccccc1 | 0 | 0 | 0 | 0 | 0 | 0 | -
C=CCn1c(O)c(C(CC)=NCCc2c[nH]c3ccccc23)c(=O)[nH]c1=O | 0 | 0 | 0 | 0 | 0 | 49 | 52
COc1ccc2[nH]c(C)c(CCNCc3cc(OC)c4c(c3)OCO4)c2c1 | - | 0 | 0 | - | - | 74 | 66
Cc1c2ccncc2c(C)c2c1[nH]c1ccccc12 | 201 | 0 | 67 | 28 | 72[inhibitor] | 0 | - | MEKK2wt confirm=0;MEKK2mut-MEK5=0;MEKK3-MEK5 inh=0;Apaf-1 inh conf2=0;Rh110 quench=0
C=CCn1c(O)c(C(CC)=NCCc2ccccc2)c(=O)[nH]c1=O | 0 | 0 | 0 | 0 | 0 | 0 | -
Cn1ncnc2c(=O)n(C)c(=O)nc1-2 | 0 | 0 | 99 | 0 | 0 | 44 | 54
CN(C(=O)Cc1ccc(Cl)c(Cl)c1)C(CN1CCCC1)c1cccc(OCC(=O)O)c1 (centres undefined) | - | 0 | 0 | - | - | 0 | -
SMILES | MEKK2 WT-MEK5 | UBC13 inh | Apaf-1 inh | MEKK2 mut-MEK5 | MEKK3 PB1 HTS | PREPL inhibitor | PREPL confirm | others
COc1ccc2c3c([nH]c2c1)C(C)NCC3 (centres undefined) | 1.0 | 0 | 0 | 0 | 0 | 67 | 0
CCOc1cccc(=NC2CCCCC2)c2c(C)n(C)c(C)c12 | 0 | 0 | 0 | 0 | 0 | 48 | 50
NCCNc1ccc([N+](=O)[O-])c2cccnc12 | 0 | 0 | 0 | 0 | 0 | 0 | -
c1ccc(CCCN2CCN(CCOC(c3ccccc3)c3ccccc3)CC2)cc1 | 162 | 0 | 51 | 0 | 0 | 0 | - | MEKK2wt confirm=0;MEKK2mut-MEK5=0;MEKK3-MEK5 inh=0;Apaf-1 inh conf2=0;Rh110 quench=0
CC(C)CN1CCN(Cc2cccc3c2OCO3)CC1CCO (centres undefined) | - | 0 | 0 | - | - | 0 | -
CCOc1ccccc1N=C1SCCCN1C | 0 | 0 | 0 | 0 | 0 | 0 | -
